Screens: PubChem BioAssay, SRMLSC
H69AR growth 86K: blocks growth of human H69AR lung tumor cells | H69AR lung tumor viability, ATP luminescence, 72 h; stronger effect = lower value | viability, % at 10 µM | 6% of 85,000 active;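 active = viability at or below 40%; inactive = viability above 40%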;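 also: multidrug resistant small cell line overexpressing MRP-1 efflux transporter; 100% = mean luminescence of untreated control wells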
Lung fibro prol: blocks proliferation of human lung fibroblasts; LL 47 human lung fibroblast viability, ATP luminescence; stronger effect = lower value; viability, % at 10 µM; 1.1% of 85,000 active; AID 719;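 active = viability at or below 50% in the single dose screen; inactive = viability above 50%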;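 also: compound exposure lasted 72 h before the ATP readout; 100% = median luminescence of untreated cell-only wells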
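Times – overnight cell rest, 72 h compound treatment at 37 °C · Test system – human lung fibroblast line LL 47, low passage · Amount – 1,150 cells in each well · Controls – cell-only wells, no compound · Doses – 0.1% DMSO in all compound wells · Measured by – CellTiter-Glo luminescence · Buffer or medium – IMEM plus 15% FBS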
HCT116 bCat-KO: beta-catenin-lacking colon tumor cell growth suppression. AID 818. 1.5% of 140,000 active. viability, % at 10 µM. HCT116 beta-catenin knockout viability, CellTiter-Glo, 60 h; stronger effect = lower value;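 active = viability at or under a set limit, the compound median less 4 SD, cut at about 6% in these data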;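 also: 0% = Hyamine 1622 control at 20 µM and 100% = untreated cell control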
PTEN del growth: growth suppressors of cells with PTEN tumor suppressor deletion; HCT116 PTEN-null viability, CellTiter-Glo, 60 h; stronger effect = lower value; viability, % at 10 µM; 1.2% of 140,000 active; AID 827;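 active = viability at or below a set limit, 4 SD under the median of all tested compounds, cut at about 3.7% in these data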;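 also: PTEN knockout HCT116 line with beta catenin targeted HCT116 as companion control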
HUVEC prolif 384: inhibitors of human endothelial cell proliferation | HUVEC proliferation, CellTiter-Glo luminescence, 72 h; stronger effect = lower value | viability, % at 10 µM (by protocol) | 1.1% of 86,000 active | AID 648;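 active = viability at or below 30%; inactive = viability above 30%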;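 also: 100% = median luminescence of DMSO-only cell control wells on each plate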
Numbers without * were called inactive; · = no result shown. The sample as a whole holds a higher share of hits than the screen did.

SMILES	H69AR growth 86K	Lung fibro prol	HCT116 bCat-KO	PTEN del growth	HUVEC prolif 384
CN1c2ccccc2C(C)(C)C12CC(CCl)=NO2 (stereo not drawn)	4.5*	96	81	82	90
Cc1ccc([N+](=O)[O-])cc1-c1[nH]c(-c2ccc(O)c(O)c2)nc1-c1ccccc1	10*	80	35	28	52
CCOC(=O)N1CCN(C(=O)C2CCN(S(=O)(=O)c3ccc(C)cc3)CC2)CC1	96	103	103	101	98
N#Cc1c(-c2cccs2)cc(C2CC2)nc1SCC(N)=O	·	·	97	92	·
CN(C)CCCN(C(=O)CCc1ccccc1)c1nc2ccc(Cl)cc2s1	·	·	1.5*	1.7*	·
O=C1N(Nc2ccccc2)C(c2ccc(Br)cc2)C12CCCCC2 (stereo not drawn)	19*	78	82	79	49
Cc1ccc(NC(=O)Cn2c(=O)oc3cc(S(=O)(=O)N4CCC(C)CC4)ccc32)cc1C	17*	89	81	99	77
COc1ccc(C(=O)OCCN2CCOCC2)cc1OC	93	101	83	78	84
COC(=O)Cn1c(=NC(=O)c2ccc(Cl)s2)sc2cc(F)ccc21	·	·	61	58	·
C=CCn1c(C)cc(C(=O)Cn2ncc(Cl)c(Cl)c2=O)c1C	·	·	1.7*	1.4*	·
O=C(Oc1ccc2c(c1)OCO2)c1cc2c(s1)CCC2	96	66	2.6*	2.1*	55
COc1ccc(C(c2nnnn2C2CCCC2)N2CCC(C)CC2)c(OC)c1 (stereo not drawn)	62	93	64	64	101
CCN(CC)S(=O)(=O)c1cccc(C(=O)Nc2ccc(C#N)cc2)c1	80	·	17	19	86
N#C/C(=C(\O)Cc1ccccc1)c1nc2ccccc2[nH]1	15*	95	7	7	72
O=c1c2c(nc3cc(-c4ccc(F)cc4)[nH]n13)CCC2	·	·	85	82	·
Cc1nn2c(NCCCN(C)C)c3c(nc2c1-c1ccccc1)CCC3	6.6*	10*	2.4*	1.7*	56
COc1cccc2c(C)nc(Nc3nc(CSc4nnc(C)s4)cc(=O)[nH]3)nc12	60	·	69	71	46
CC1CCN(C(=S)c2cn(Cc3cccc(F)c3)c3ccccc23)CC1	·	·	93	84	·
COC1=C(c2ccccc2)C(=O)c2ccccc2C1=O	·	·	1.9*	2.0*	·
COC(=O)c1ccc(CSc2nnc(NC(=O)c3cc4c(s3)CCCC4)s2)cc1	7.6*	106	44	51	78
O=C(Cc1cc(=O)[nH]c(=O)[nH]1)NCc1ccccc1	·	·	96	104	·
C=CCOn1c(C)c(C(C)=O)c2c3no[n+]([O-])c3ccc21	29*	88	88	90	74
Nc1nc(Nc2cccc(F)c2)nc2ccccc12	36*	·	70	71	74
Cc1cccc(C2(c3cccc(C)c3)CC2C(=O)Nc2ccc([N+](=O)[O-])cc2O)c1 (stereo not drawn)	·	·	5.9*	6	·
Cc1cc(C(=O)c2ccc(C(C)(C)C)cc2)c(NC(=O)CCl)s1	·	·	1.1*	1.3*	·
SMILES	H69AR growth 86K	Lung fibro prol	HCT116 bCat-KO	PTEN del growth	HUVEC prolif 384
C=CCc1c(C)c(C#N)c2nc3ccccc3n2c1NCCN(C)C	33*	96	84	91	99
Cc1cccc(N=C2NN=C(c3ccc4c(c3)OCCO4)CS2)c1	77	102	36	30	86
CC1=C(C(=O)Nc2ccccc2)C(c2ccc(C)cc2)N=C(Nc2nc3ccccc3o2)N1 (stereo not drawn)	·	·	7	3.6*	·
Cn1cc(C(=O)NC2CCCCCCC2)c(=O)c2cc(S(=O)(=O)N3CCCC3)ccc21	32*	49*	95	80	52
CCCCC1NC(=S)N(C2CCCCC2)C1=O (stereo not drawn)	·	·	89	89	·
COc1ccc(-n2cnc3cc(NS(=O)(=O)c4ccccc4)ccc32)cc1	69	92	80	71	76
Cc1ccc(N(CC(O)CN2CCCC2)S(=O)(=O)c2ccc(C)cc2)cc1 (stereo not drawn)	·	·	90	83	·
CCN(CC)CCNC(=O)Cc1nn(CC)c(=O)c2ccccc12	108	97	110	105	113
CCOC(=O)N1CCN(S(=O)(=O)c2ccc(C(=O)Nc3nnc(C4CC4)o3)cc2)CC1	·	·	92	84	·
COCCCNC(=O)c1cc2c(-c3ccc(Cl)cc3)nn(C)c2s1	74	74	87	94	56
COc1ccc(Cn2c(SCc3ccccc3C)nc3cc(OC)c(OC)cc3c2=N)cc1	·	·	1.6*	1.1*	·
O=C1CN(C(=O)COc2cccc(F)c2)c2ccccc2N1	·	·	96	91	·
COC(=O)C1=C(C)NC(=O)CC1c1cc2c(cc1Br)OCO2 (stereo not drawn)	97	100	90	77	94
CN1CCc2c(sc3nc(SCC(=O)N4CCOCC4)nc(N)c23)C1	89	96	88	91	98
COC(=O)c1cccc(NS(=O)(=O)c2cccs2)c1C	105	92	84	85	92
CN1CCN(C2=Cc3ccccc3Sc3cc(F)c(Cl)cc32)CC1	0.0*	94	22	27	8.8*
COc1ccc(NC(=O)Cc2c(SC)c3ccccc3n2Cc2ccccc2)cc1	·	·	44	44	·
CCCCCCCCC(=O)N/N=C/c1ccccn1	·	·	40	56	·
CCCCC(c1nnnn1CCOC)N1CCN(Cc2ccccc2)CC1 (stereo not drawn)	89	98	98	98	92
O=CN1CC(=O)N(c2ccccc2)c2c([nH]c3ccccc23)C1	82	98	91	96	94
Cc1nn(C)cc1/C=C/C(=O)c1cccs1	39*	103	67	67	102
COC1=CC(=O)CC(C)C12Oc1c(Cl)c(OC)cc(OC)c1C2=O (stereo not drawn)	29*	87	60	52	92
CCN1CCN(CCCOc2ccc(-c3ccccc3)cc2)CC1	19*	51	1.8*	2.0*	48
CCCC(=O)Nc1ccc(Cl)c(NC(=O)c2cccnc2Cl)c1	85	106	101	101	96
COC(=O)c1cccc(NC(=O)CN2CCN(c3ccc(OC)cc3)CC2)c1	90	99	101	98	99
Cc1nnc(SCC(=O)NCc2cccs2)n1-c1ccccc1	107	128	96	98	110
CCCc1nc([N+](=O)[O-])c(S(=O)(=O)c2ccccc2)n1CC(C)C	·	·	3.3*	2.9*	·
COc1cc2c(cc1OC)C(c1ccc(-c3ccc(Cl)c(Cl)c3)o1)=NCC2	19*	71	4.1*	2.8*	65
CC(C)(C)n1cnc2cc(NS(=O)(=O)c3ccccc3)ccc21	98	39*	86	90	100
